Test results from ChEMBL document CHEMBL1130289, “Polyanion inhibitors of human immunodeficiency virus and other viruses. 5. Telomerized anionic surfactants derived from amino acids” (J Med Chem, 1997).

What was measured:
CEM-4 = experiment: Cytotoxic concentration required to reduce the viability of uninfected cells by 50% after 5 days of incubation in the presence on CEM-4 cells.; assay type: functional; details: Homo sapiens, CEM-4, 120 h
In short: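 Uninfected CEM-4 cells were incubated with compound for 5 days. CC50 is the concentration that reduced viability by 50%. Values average at least two separate experiments.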

[1] = system: Human immunodeficiency virus 1; experiment: Inhibitory concentration required to inhibit HIV-induced cytopathicity in CEM-4 cells by 50% based in the MTT assay; assay type: functional, organism-based; details: Human immunodeficiency virus 1, CEM-4
[2] = system: Human immunodeficiency virus 1; experiment: Inhibitory concentration required to inhibit HIV-induced cytopathicity in CEM-4 cells by 50% based in the MTT assay; Not active; assay type: functional, organism-based
Coxsackievirus = experiment: Concentration required to inhibit Coxsackie induced cytopathicity in HeLa cells by 50%; assay type: functional, organism-based
In short: (§1)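 Virus was added to the cell monolayers in the presence of compound. Incubation continued until the viral cytopathic effect was scored. IC50 is the concentration that reduced virus-induced cytopathicity by 50%.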

Poliovirus 1 = experiment: Concentration required to inhibit Polio-1 induced cytopathicity in HeLa cells by 50%; assay type: functional, organism-based; details: Enterovirus C
[3] = system: Vesicular stomatitis virus; experiment: Concentration required to inhibit vesicular stomatitis induced cytopathicity in E6SM cells by 50%; assay type: functional, organism-based
E6SM = experiment: Minimum cytotoxic concentration required to cause a microscopically detectable alteration of normal cell morphology in E6SM cells; assay type: functional, Homo sapiens
In short: (§2)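 Uninfected E6SM, HeLa or Vero cells were exposed to compound and examined by microscopy. MCC is the lowest concentration causing a detectable alteration of normal cell morphology.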

Human alphaherpesvirus 1 [4] = experiment: Concentration required to inhibit HSV-1(KOS) induced cytopathicity in E6SM cells by 50%; details: Human alphaherpesvirus 1, E6SM
Human alphaherpesvirus 2 = experiment: Concentration required to inhibit HSV-2(G) induced cytopathicity in E6SM cells by 50%; details: Human alphaherpesvirus 2, E6SM
[5] = system: Human immunodeficiency virus 2; experiment: Concentration required to inhibit by 50% syncytium formation between MOLT-4 cells and HIV-2 (ROD) infected HUT-78 cells; assay type: functional, organism-based; details: Human immunodeficiency virus 2, MOLT-4
In short: (§3)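 Uninfected MOLT-4 cells were co-cultured with HUT-78 cells chronically infected with HIV-1 (IIIB) or HIV-2 (ROD), in the presence of compound. The end point was syncytium formation, and IC50 is the concentration giving 50% inhibition. Values are means of two separate experiments.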

Vero = experiment: Minimum cytotoxic concentration required to cause a microscopically detectable alteration of normal cell morphology in Vero cells; assay type: functional, Chlorocebus sabaeus; in short: as §2
Tacaribe virus = experiment: Concentration required to inhibit Tacaribe induced cytopathicity in Vero cells by 50%; assay type: functional, cell-based; details: Mammarenavirus tacaribeense
[6] = system: Human immunodeficiency virus 1; experiment: Concentration required to inhibit by 50% syncytium formation between MOLT-4 cells and HIV-1(IIIB); assay type: functional, organism-based; details: Human immunodeficiency virus 1, MOLT-4; in short: as §3
Human betaherpesvirus 5 [7] = experiment: Concentration required to inhibit HCMV(Davis) induced cytopathicity in HEL cells by 50%; assay type: functional, organism-based; details: Human betaherpesvirus 5, HEL; in short: as §1
[8] = system: Human immunodeficiency virus 1; experiment: Concentration required to inhibit HIV-1 induced cytopathicity in MT-4 cells by 50%; assay type: functional, organism-based; details: Human immunodeficiency virus 1, MT4
In short: (§4)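 MT-4 cells were infected with HIV-1 (strain HTLV-IIIB/LAI) or HIV-2 (strain LAV-2 ROD) and exposed to compound. IC50 is the concentration that inhibited HIV-induced cytopathicity by 50%. Values are means of two separate experiments.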

Sindbis virus = experiment: Concentration required to inhibit Sindbis induced cytopathicity in Vero cells by 50%; assay type: functional, organism-based; in short: as §1
HEL = experiment: Minimum cytotoxic concentration required to cause a microscopically detectable alteration of normal cell morphology in HEL cells; assay type: functional, Homo sapiens
Semliki Forest virus = experiment: Concentration required to inhibit forest induced cytopathicity in Vero cells by 50%; assay type: functional, organism-based; in short: as §1
Junin virus = experiment: Concentration required to inhibit Junin induced cytopathicity in Vero cells by 50%; assay type: functional, organism-based; details: Mammarenavirus juninense
Human alphaherpesvirus 1 [9] = experiment: Concentration required to inhibit HSV-1 TK-(B2006) induced cytopathicity in E6SM cells by 50%; details: Human alphaherpesvirus 1, E6SM
[10] = system: Mammalian orthoreovirus 1; experiment: Concentration required to inhibit reovirus-1 induced cytopathicity in Vero cells by 50%; assay type: functional, organism-based; details: Mammalian orthoreovirus 1, Vero; in short: as §1
Vaccinia virus = experiment: Concentration required to inhibit Vaccinia induced cytopathicity in E6SM cells by 50%; assay type: functional, organism-based; details: Orthopoxvirus vaccinia
[11] = system: Human immunodeficiency virus 2; experiment: Concentration required to inhibit HIV-2 induced cytopathicity in MT-4 cells by 50%; assay type: functional, organism-based; details: Human immunodeficiency virus 2, MT4; in short: as §4
HeLa = experiment: Minimum cytotoxic concentration required to cause a microscopically detectable alteration of normal cell morphology in HeLa cells; assay type: functional, Homo sapiens; in short: as §2
MT4 = experiment: Concentration required to reduce the viability of mock-infected MT-4 cells by 50%; assay type: functional; details: Homo sapiens
In short: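 Mock-infected MT-4 cells were exposed to compound. CC50 is the concentration that reduced cell viability by 50%. Values are means of two separate experiments.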

Human betaherpesvirus 5 [12] = experiment: Concentration required to inhibit HCMV(AD169) induced cytopathicity in HEL cells by 50%; assay type: functional, organism-based; details: Human betaherpesvirus 5, HEL; in short: as §1
Human respirovirus 3 = experiment: Concentration required to inhibit parainfluenza-3 induced cytopathicity in Vero cells by 50%; assay type: functional, organism-based; details: Human respirovirus 3, Vero; in short: as §1

For `CCCCCCCCCCCCSCCCCCCCCC(=O)N(CC)CCCCCCCCCCC(=O)[O-].[Na+]`, the CC50 (CEM-4) was 100 µg/mL and the IC50 [1] was 25 µg/mL.

With `CCCCCCCCCCCCSCCCCCCCCC(=O)NCCCCCCCCCCC(=O)[O-].[Na+]` the CC50 (CEM-4) was 29 µg/mL and the IC50 [2] was “Not Active”.

In the case of `CCCCCCCCCCCCSCCCCCCCCCCCCCCC(=O)NCCCCCCCCCCC(=O)NCC(=O)[O-].[Na+]`, the CC50 (CEM-4) was over 300 µg/mL and the IC50 [1] was 15 µg/mL.

`CCCCCCCCCCCCSCCCCC(=O)NCCCCCCCCCCC(=O)NCCC(=O)[O-].[Na+]` was tested, and the IC50 (Coxsackievirus) was over 200 µg/mL, the IC50 (Poliovirus 1) was over 200 µg/mL and the IC50 [3] was over 200 µg/mL. It also gave a CC50 (CEM-4) of over 300 µg/mL, an MMC (E6SM) of 400 µg/mL and an IC50 (Human alphaherpesvirus 1 [4]) of 40 µg/mL. The IC50 (Human alphaherpesvirus 2) was 20 µg/mL, the IC50 [5] was 6 µg/mL and the MMC (Vero) was over 200 µg/mL. For the same compound, the IC50 (Tacaribe virus) was 43 µg/mL, the IC50 [6] was 30 µg/mL and the IC50 [2] was “Not Active”. The IC50 (Human betaherpesvirus 5 [7]) was 23 µg/mL, the IC50 [8] was 6 µg/mL and the IC50 (Sindbis virus) was over 200 µg/mL. The MMC (HEL) was over 50 µg/mL, the IC50 (Semliki Forest virus) was over 200 µg/mL and the IC50 (Junin virus) was 50 µg/mL. The IC50 (Human alphaherpesvirus 1 [9]) was 70 µg/mL, the IC50 [10] was over 200 µg/mL and the IC50 (Vaccinia virus) was over 200 µg/mL. The IC50 [11] was 27 µg/mL, the MMC (HeLa) was over 200 µg/mL and the CC50 (MT4) was over 250 µg/mL. It also gave an IC50 (Human betaherpesvirus 5 [12]) of 30 µg/mL and an IC50 (Human respirovirus 3) of over 200 µg/mL.

`CCCCCCCCCCCCSCCCCCCC(=O)NCCCCCCCCCCC(=O)NCC(=O)[O-].[Na+]` was tested, and the CC50 (CEM-4) was 118 µg/mL and the IC50 [2] was “Not Active”.

For `CCCCCCCCCCCCSCCCCCCCCCCC(=O)N(CC)CCCCCCCCCCC(=O)NCCC(=O)[O-].[Na+]`, the IC50 (Coxsackievirus) was over 200 µg/mL, the IC50 (Poliovirus 1) was over 200 µg/mL and the IC50 [3] was over 200 µg/mL. For the same compound, the CC50 (CEM-4) was 50 µg/mL, the IC50 (Human alphaherpesvirus 1 [4]) was 70 µg/mL and the IC50 (Human alphaherpesvirus 2) was 20 µg/mL. The IC50 [5] was 30 µg/mL, the MMC (Vero) was over 200 µg/mL and the IC50 (Tacaribe virus) was over 50 µg/mL. The IC50 [6] was 30 µg/mL, the IC50 [2] was “Not Active” and the IC50 (Human betaherpesvirus 5 [7]) was 20 µg/mL. For the same compound, the IC50 [8] was 13 µg/mL, the IC50 (Sindbis virus) was over 200 µg/mL and the MMC (HEL) was over 50 µg/mL. For the same compound, the IC50 (Semliki Forest virus) was over 200 µg/mL, the IC50 (Junin virus) was over 50 µg/mL and the IC50 (Human alphaherpesvirus 1 [9]) was 150 µg/mL. The IC50 [10] was over 200 µg/mL, the IC50 (Vaccinia virus) was over 200 µg/mL and the IC50 [11] was 30 µg/mL. For the same compound, the MMC (HeLa) was over 200 µg/mL, the CC50 (MT4) was over 250 µg/mL and the IC50 (Human betaherpesvirus 5 [12]) was 50 µg/mL. The IC50 (Human respirovirus 3) was over 200 µg/mL.

For `CCCCCCCCCCCCSCCCCCCC(=O)N(CC)CCCCCCCCCCC(=O)NCC(=O)[O-].[Na+]`, the CC50 (CEM-4) was 50 µg/mL and the IC50 [2] was “Not Active”.

`CCCCCCCCCCCCSCCCCCCCCCCCCCCCCCCCCCCCCCCCCCCC(=O)N(CC)CCCCCCCCCCC(=O)NCC(=O)[O-].[Na+]` gave a CC50 (CEM-4) of 80 µg/mL and an IC50 [1] of 4 µg/mL.

In the case of `CCCCCCCCCCCCSCCCCCCCCCCCCCCCCCCC(=O)N(C)CCCCCCCCCCC(=O)[O-].[Na+]`, the CC50 (CEM-4) was over 200 µg/mL and the IC50 [2] was “Not Active”.

With `CCCCCCCCCCCCSCCCCCCC(=O)NCCCCCCCCCCC(=O)NCCC(=O)[O-].[Na+]` the CC50 (CEM-4) was over 300 µg/mL and the IC50 [2] was “Not Active”.

With `CCCCCCCCCCCCSCCCCCCCCCCCCCCCCCCCCCCC(=O)NCCCCCCCCCCC(=O)[O-].[Na+]` the IC50 (Coxsackievirus) was over 200 µg/mL, the IC50 (Poliovirus 1) was over 200 µg/mL and the IC50 [3] was over 100 µg/mL. For the same compound, the CC50 (CEM-4) was 99 µg/mL, the MMC (E6SM) was over 200 µg/mL and the IC50 (Human alphaherpesvirus 1 [4]) was over 100 µg/mL. The IC50 (Human alphaherpesvirus 2) was over 100 µg/mL, the IC50 [5] was 150 µg/mL and the IC50 (Tacaribe virus) was over 50 µg/mL. For the same compound, the IC50 [6] was 150 µg/mL, the IC50 [2] was “Not Active” and the IC50 (Human betaherpesvirus 5 [7]) was over 50 µg/mL. The IC50 [8] was 55 µg/mL, the IC50 (Sindbis virus) was over 100 µg/mL and the MMC (HEL) was over 50 µg/mL. The IC50 (Semliki Forest virus) was over 100 µg/mL, the IC50 (Junin virus) was over 50 µg/mL and the IC50 (Human alphaherpesvirus 1 [9]) was over 100 µg/mL. For the same compound, the IC50 [10] was over 100 µg/mL, the IC50 (Vaccinia virus) was over 100 µg/mL and the IC50 [11] was 69 µg/mL. It also gave an MMC (HeLa) of over 200 µg/mL, a CC50 (MT4) of over 250 µg/mL and an IC50 (Human betaherpesvirus 5 [12]) of over 50 µg/mL. The IC50 (Human respirovirus 3) was over 100 µg/mL.

`CCCCCCCCCCCCSCCCCCCCCCCCCCCCCCCCCCCCCCCCCCCCCCCC(=O)N(CC)CCCCCCCCCCC(=O)NC(CCC(=O)[O-])C(=O)O.[Na+]` (stereo not drawn) was tested, and the CC50 (CEM-4) was over 300 µg/mL and the IC50 [1] was 25 µg/mL.

`CCCCCCCCCCCCSCCCCCCCCCCCCCCCCCCCCC(=O)N(CC)CCCCCCCCCCC(=O)NC(CCC(=O)[O-])C(=O)O.[Na+]` (stereo not drawn) gave a CC50 (CEM-4) of over 300 µg/mL and an IC50 [1] of 46 µg/mL.

`CCCCCCCCCCCCSCCCCCCCCCCC(=O)NCCCCCCCCCCC(=O)NC(CCC(=O)[O-])C(=O)O.[Na+]` (stereo not drawn) showed a CC50 (CEM-4) of over 100 µg/mL and an IC50 [1] of 11 µg/mL.
